Assays:
L6 = test: Cytotoxicity against rat L6 cells after 70 hrs by alamar blue assay; assay type: cell-based; conditions: L6, 70 h
Outline: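 Cells were exposed to serial dilutions for 70 h at 37 °C, 5% CO₂, then given resazurin for 2–3 h. IC50 came from sigmoidal curves; two independent runs in duplicate. Top concentration was 90 μg/mL, converted to μM by molecular weight.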

[1] = test system: Trypanosoma brucei rhodesiense; test: Antitrypanosomal activity against Trypanosoma brucei rhodesiense STIB900 after 70 hrs by alamar blue assay; assay type: functional, organism-based; conditions: STIB900, 70 h
[2] = Selectivity index, ratio of IC50 for rat L6 cells to IC50 for Trypanosoma brucei rhodesiense STIB900; assay type: toxicity, cell-based; conditions: read-out: Ratio IC50
Outline: (§1)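 Each index is L6 IC50 divided by parasite IC50. L6 values are from the 70 h resazurin assay. T. b. rhodesiense STIB900 values are from the 70 h resazurin assay. P. falciparum K1 values are from erythrocytic-stage [³H]-hypoxanthine incorporation: 48 h drug exposure, then 24 h with label. L. donovani values are from the 72 h axenic amastigote CellTiter assay.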

Plasmodium falciparum = test: Antiplasmodial activity against chloroquine-resistant Plasmodium falciparum K1 infected in human erythrocytes after 48 hrs assessed as [3H]hypoxanthine incorporation by liquid scintillation counting; assay type: functional, organism-based
[3] = Selectivity index, ratio of IC50 for rat L6 cells to IC50 for Plasmodium falciparum K1; assay type: toxicity, cell-based; conditions: read-out: Ratio IC50; outline: as §1
Leishmania donovani = test: Antileishmanial activity against Leishmania donovani MHOM/SD/62/1S-CL2D; assay type: functional, organism-based
Outline: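 Axenic amastigotes (MHOM/SD/62/1S-CL2_D) adapted from promastigotes and grown in amastigote medium at 37 °C. 6 × 10⁴ parasites per well were exposed to 2-fold serial dilutions for 72 h at 37 °C in humidified 5% CO₂. Growth was read with tetrazolium CellTiter reagent as absorbance at 490 nm. IC50 came from a four-parameter dose–response fit; duplicate determinations were averaged.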

SMILES	IC50 (L6) [µM]	IC50 [1] [µM]	selectivity ratio [2]	IC50 (Plasmodium falciparum) [µM]	selectivity ratio [3]	IC50 (Leishmania donovani) [µM]
N=C(N)c1ccc(-c2cn(-c3cc(C(=N)N)ccc3O)nn2)cc1	> 203	6.64	> 31	1.23	> 165	> 100
COc1ccc(C(=N)NC(C)C)cc1-n1cc(-c2cccc(C(=N)NC(C)C)c2)nn1	131	10.1	13	0.125	1050	> 100
c1cc(C2=NCCN2)cc(-c2cn(-c3cccc(C4=NCCN4)c3)nn2)c1	> 197	14.1	> 14	0.365	> 540	> 100
CC(C)NC(=N)c1cccc(-c2cn(-c3cccc(C(=N)NC(C)C)c3)nn2)c1	> 184	14.8	> 12	0.118	> 1560	> 100
c1cc(C2=NCCN2)cc(-n2cc(-c3ccc(C4=NCCN4)cc3)nn2)c1	133	0.461	289	0.095	1400	> 100
Oc1ccc(C2=NCCN2)cc1-n1cc(-c2ccc(C3=NCCN3)cc2)nn1	> 175	19.6	> 9	0.885	> 198	> 100
CC(C)NC(=N)c1cccc(-c2cn(-c3ccc(C(=N)NC(C)C)cc3O)nn2)c1	> 187	18.7	> 10	1.19	> 157	> 100
COc1cc(C(=N)NC(C)C)ccc1-c1cn(-c2ccc(C(=N)NC(C)C)cc2)nn1	> 166	0.201	> 826	0.013	> 12800	> 100
COc1cc(C2=NCCN2)ccc1-c1cn(-c2cccc(C3=NCCN3)c2)nn1	> 172	4.02	> 43	0.064	> 2690	> 100
COc1ccc(C(=N)N)cc1-c1cn(-c2cccc(C(=N)N)c2)nn1	> 200	1.65	> 121	0.024	> 8330	> 100
COc1ccc(C(=N)NC(C)C)cc1-c1cn(-c2ccc(C(=N)NC(C)C)cc2)nn1	> 177	0.077	> 2300	0.026	> 6810	> 100
CC(C)NC(=N)c1ccc(-c2cn(-c3ccc(C(=N)NC(C)C)cc3O)nn2)cc1	> 178	1.38	> 129	0.8	> 223	> 100
N=C(N)c1cccc(-c2cn(-c3cc(C(=N)N)ccc3O)nn2)c1	> 209	49.6	> 4	8.93	> 23	> 100
COc1cc(C2=NCCN2)ccc1-c1cn(-c2ccc(C3=NCCN3)cc2)nn1	142	0.116	1220	0.011	12900	> 100
Oc1cc(C2=NCCN2)ccc1-n1cc(-c2ccc(C3=NCCN3)cc2)nn1	> 198	0.998	> 198	0.041	> 4830	> 100
CC(C)NC(=N)c1cccc(-c2cn(-c3cc(C(=N)NC(C)C)ccc3O)nn2)c1	> 167	13.9	> 12	0.739	> 226	> 100
COc1ccc(C2=NCCN2)cc1-n1cc(-c2cccc(C3=NCCN3)c2)nn1	> 172	7.83	> 22	0.03	> 5730	> 100
